The source made the active and inactive calls. The calls are words filed in the database; no cut-off is given here.
Columns and labels:
[1] = target: T1, Delta-aminolevulinic acid dehydratase (Escherichia coli (strain K12)) (UniProt P0ACB2); test: Inhibition of Escherichia coli recombinant PBGS using 5-ALA as substrate at 50 to 200 uM at pH 7 to 8.5 by buffer scan assay in presence of KCl
T1 sequence (whole entry): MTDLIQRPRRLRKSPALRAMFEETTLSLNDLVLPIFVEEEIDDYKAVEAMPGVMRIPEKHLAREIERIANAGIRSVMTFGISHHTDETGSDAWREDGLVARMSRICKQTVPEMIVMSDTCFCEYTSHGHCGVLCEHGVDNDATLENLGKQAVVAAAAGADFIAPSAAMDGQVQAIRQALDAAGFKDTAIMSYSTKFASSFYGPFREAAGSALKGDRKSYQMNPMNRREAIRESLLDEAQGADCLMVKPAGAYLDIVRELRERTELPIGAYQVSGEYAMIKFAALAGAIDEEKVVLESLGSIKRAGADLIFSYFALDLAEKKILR

[2] = target: T1, Delta-aminolevulinic acid dehydratase (Escherichia coli (strain K12)); test: Stimulation of Escherichia coli recombinant PBGS using 5-ALA as substrate relative to control
Method in brief: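 E. coli PBGS at 200 nM subunit in 100 mM BTP-HCl pH 8.1 with 1 mM MgCl2, 10 μM ZnCl2, 5 mM DTT and 0.2 mM 5-ALA, 10 min at 36 °C. Porphobilinogen detected with Ehrlich's reagent. EC50 by log(agonist) vs response variable-slope fit.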

[3] = target: T2, Delta-aminolevulinic acid dehydratase (Wolbachia sp. subsp. Brugia malayi (strain TRS)) (UniProt Q5GSR3); details: 25 to 2500 uM
T2 sequence (whole entry): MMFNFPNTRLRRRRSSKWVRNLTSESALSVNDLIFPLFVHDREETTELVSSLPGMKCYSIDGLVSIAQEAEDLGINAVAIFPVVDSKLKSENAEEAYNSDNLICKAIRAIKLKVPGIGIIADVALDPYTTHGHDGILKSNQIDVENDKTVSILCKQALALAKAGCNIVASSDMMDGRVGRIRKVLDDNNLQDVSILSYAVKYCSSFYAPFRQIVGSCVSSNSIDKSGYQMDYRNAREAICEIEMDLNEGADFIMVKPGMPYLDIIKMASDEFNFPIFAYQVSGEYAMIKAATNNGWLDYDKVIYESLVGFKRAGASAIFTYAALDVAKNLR

[4] = target: Delta-aminolevulinic acid dehydratase (Pseudomonas aeruginosa (strain ATCC 15692 / PAO1 / 1C / PRS 101 / LMG12228)) (UniProt Q59643); test: Stimulation of Pseudomonas aeruginosa PAO1 recombinant PBGS using 5 mM 5-ALA as substrate assessed as change in enzyme affinity for Mg2+ at 10 to 10000 uM at pH 8 by buffer scan assay in presence of MgCl2
Method in brief: (§1)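 Mg2+ or substrate response curves recorded with and without wALADin1; VMAX, KM and Mg2+ affinity derived from the fits.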

[5] = target: T3, Delta-aminolevulinic acid dehydratase, chloroplastic (Pisum sativum) (UniProt P30124); test: Inhibition of Pisum sativum PBGS using 5-ALA as substrate at 8 to 2000 uM after 30 mins by nondenaturing PAGE analysis; details: Lathyrus oleraceus
T3 sequence (whole entry): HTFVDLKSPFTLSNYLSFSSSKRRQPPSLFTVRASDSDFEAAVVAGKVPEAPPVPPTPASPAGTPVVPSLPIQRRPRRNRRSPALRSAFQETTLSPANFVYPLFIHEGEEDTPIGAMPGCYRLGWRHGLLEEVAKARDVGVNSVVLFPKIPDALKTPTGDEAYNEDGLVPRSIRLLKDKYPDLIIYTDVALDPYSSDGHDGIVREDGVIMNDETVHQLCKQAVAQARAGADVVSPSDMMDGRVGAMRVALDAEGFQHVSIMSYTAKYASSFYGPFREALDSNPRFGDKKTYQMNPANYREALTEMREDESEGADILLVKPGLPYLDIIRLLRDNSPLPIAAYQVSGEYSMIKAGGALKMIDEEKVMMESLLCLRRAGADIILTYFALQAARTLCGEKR

[6] = target: Delta-aminolevulinic acid dehydratase (Pseudomonas aeruginosa (strain ATCC 15692 / PAO1 / 1C / PRS 101 / LMG12228)) (UniProt Q59643); test: Inhibition of Pseudomonas aeruginosa PAO1 recombinant PBGS using 0.2 mM 5-ALA as substrate assessed as […] at 50 to 200 uM at pH 7.5 by buffer scan assay in presence of 1 mM MgCl2 and 1 to 1000 mM KCl
[7] = target: Delta-aminolevulinic acid dehydratase (Pseudomonas aeruginosa (strain ATCC 15692 / PAO1 / 1C / PRS 101 / LMG12228)) (UniProt Q59643); test: Stimulation of Pseudomonas aeruginosa PAO1 recombinant PBGS using 5 mM 5-ALA as substrate assessed as effect on Km at 50 to 200 uM at pH 8 by Michaelis-Menten plot analysis in presence of MgCl2; method in brief: as §1
[8] = target: T3, Delta-aminolevulinic acid dehydratase, chloroplastic (Pisum sativum); test: Inhibition of Pisum sativum PBGS using 10 mM 5-ALA as substrate assessed as decrease in enzyme activity at 6.25 to 100 uM in presence of MgCl2; details: Lathyrus oleraceus

Chain of Delta-aminolevulinic acid dehydratase (Pseudomonas aeruginosa (strain ATCC 15692 / PAO1 / 1C / PRS 101 / LMG12228)) (Q59643 whole entry): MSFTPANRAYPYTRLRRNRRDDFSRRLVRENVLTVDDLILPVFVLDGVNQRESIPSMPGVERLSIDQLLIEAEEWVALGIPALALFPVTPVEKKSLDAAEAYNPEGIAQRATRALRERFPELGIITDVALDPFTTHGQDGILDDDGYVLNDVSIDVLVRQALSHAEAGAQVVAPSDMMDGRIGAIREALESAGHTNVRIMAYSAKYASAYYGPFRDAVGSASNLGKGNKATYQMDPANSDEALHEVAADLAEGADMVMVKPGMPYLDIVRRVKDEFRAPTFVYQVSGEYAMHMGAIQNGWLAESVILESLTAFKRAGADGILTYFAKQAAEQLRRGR

In the case of O=C(O)c1ccc2c(c1)nc(CCNC(=O)c1cccs1)n2Cc1cccc(C(F)(F)F)c1, the inhibition [1] was “Active”, the Smax [2] was 120% and the inhibition [3] was “inactive”. The Activity [4] was “Active”, the inhibition [5] was “Active” and the inhibition [6] was “inactive”. For the same compound, the Activity [7] was “inactive” and the inhibition [8] was “Active”.

From ChEMBL document CHEMBL3286371, “wALADin benzimidazoles differentially modulate the function of porphobilinogen synthase orthologs” (J Med Chem, 2014)
